Each structure is given as a SMILES string.

The nature of the data set: Toxicity liver stage against HepG2, at 10uM. The class given is cell-based. The arrangement: test concentration 10 uM, cell line HepG2-A16-CD81EGFP. As to conditions: human, HepG2-A16-CD81EGFP cells; read-out: INHIBITION
In a few lines:
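Uninfected HepG2-A16-CD81EGFP cells, 3 × 10^3 per well, 1536-well, plated on prespotted compound at 10 μM final, parasite-free screening media added to match infected plates; puromycin 10 μM positive, DMSO 0.5% negative; run in parallel with 48 h PbLuc assay at 37 °C, 5% CO2; viability by CellTiter-Glo luminescence, normalized to controls.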
With `Cc1cccc(NC(=O)C2CC(=O)n3cnnc3S2)c1` (stereo unspecified), the cytotoxicity at 10 µM is 2.37%.
For `CCC(=O)N1CCCc2c(cnn2C)C1`, the cytotoxicity at 10 µM amounted to 3.12%.
For the molecule `O[C@H]1CC[C@@H](Cc2cc(-c3ccccn3)on2)O[C@@H]1CNCC1CC1`, the cytotoxicity at 10 µM is -4.05%.
As for `CS(=O)(=O)NC[C@H]1OC[C@@H](NC2CCC(F)(F)CC2)[C@@H]1O`, the cytotoxicity at 10 µM stood at 0.644%.
As to `CN1Cc2cc(F)ccc2N(CC(O)C(F)(F)F)CCC1=O` (stereo unspecified), the cytotoxicity at 10 µM stood at 1.06%.
As for `O=C(NCCC(O)c1ccco1)c1ccco1` (stereo unspecified), the cytotoxicity at 10 µM was determined as 7.94%.
As for `Cc1nnc(C2CCN(C(=O)c3ccc4[nH]ccc4c3)CC2)s1`, the cytotoxicity at 10 µM turned out to be 15%.
Regarding `O=S(=O)(NCCC(O)c1ccoc1)c1ccc(Cl)s1` (stereo unspecified), the cytotoxicity at 10 µM is -0.847%.
As for `Cc1cccc(CS(=O)(=O)NCc2nn(C)c3c2CCCC3)c1`, the figure is 2.37%.
As for `Cc1nc(-c2cnn(C)c2)nc2c1CN(C(=O)c1cccnc1)CC2`, the figure is 2.68%.
With `Fc1ccc2c(c1)C1(CCNCC1)CC2OCC1CC1` (stereo unspecified), the cytotoxicity at 10 µM is 4.92%.
For the molecule `CCS(=O)(=O)N1CCc2cc(C(=O)N(C)C)c(NCC3CC3)nc2CC1`, the cytotoxicity at 10 µM came out at 0.0623%.
`Cc1ccc(C(=O)N2CCc3ncnc(-c4cnn(C)c4)c3CC2)o1`: the cytotoxicity at 10 µM was 2.11%.
For the molecule `N#Cc1ccc(C(=O)N2C[C@H](OCc3cccnc3)[C@H]3COC[C@H]32)cc1`, the cytotoxicity at 10 µM is 5.38%.
As for `COCC(=O)N1CCN(C)c2ncccc2C1`, the figure is -3.1%.
In the case of `Cc1noc([C@@H]2C[C@H]3OCC[C@H]3N(S(=O)(=O)c3ccccc3)C2)n1` it was -126%.
Take `Cc1cccn2c(=O)cc(OC(=O)c3ccc(OC(C)C)cc3)nc12`: the cytotoxicity at 10 µM amounted to 10%.
In the case of `Cc1nc(-c2ccccc2F)sc1C(=O)N1CCC(=O)CC1` it was -7.42%; in that of `COc1ccc(S(=O)(=O)N2CCCC3(CCCN3S(C)(=O)=O)C2)cc1` (stereo unspecified), -0.908%.
With `CCc1ncnc2c1CCN(C(=O)Cc1ccccn1)CC2`, the cytotoxicity at 10 µM is -8.75%.
For `Cc1ncc(C(=O)N2CCOC(C(=O)N3CCCCC3)C2)c(C)n1` (stereo unspecified), the cytotoxicity at 10 µM came out at 1.14%.
In the case of `CC(C)c1ncc(CN2CCCC(CO)C2)cn1` (stereo unspecified) it was -1.49%; in that of `OCc1cn(Cc2cccc(C(F)(F)F)c2)nn1`, 8.02%.
As for `CC(NC(=O)N1CCS(=O)(=O)CC1)c1c(F)cccc1Cl` (stereo unspecified), the cytotoxicity at 10 µM turned out to be 3.54%.
As to `COC(=O)c1ncccc1N1CCC(C(O)c2ccccc2)CC1` (stereo unspecified), the cytotoxicity at 10 µM is -4.11%.
Regarding `O=C(c1cnc(-c2ccccc2)s1)N1CCC2(CC1)OCCO2`, the cytotoxicity at 10 µM came to 2.42%.
For the molecule `CCC(=O)NC(CC(C)C)c1cccs1` (stereo unspecified), the cytotoxicity at 10 µM was 6.18%.
`CC(CNC(=O)c1cccnc1O)Cn1cccn1` (stereo unspecified): the cytotoxicity at 10 µM came out at 0.144%.
For `CC(C)c1ocnc1C(=O)N1CCC2(CC1)OCCO2`, the cytotoxicity at 10 µM was 0.0416%.
`CNC(=O)NC(=O)CN(C)C(c1cccnc1)c1ccc(F)cc1F` (stereo unspecified): the cytotoxicity at 10 µM amounted to 5.3%.
With `CC(=O)c1sc(C(NC(=O)c2ccccc2)C2CC2)nc1C` (stereo unspecified), the cytotoxicity at 10 µM was -15.5%.
On to `CCOc1ccc2cc(C(=O)NCCC(=O)N(C)C)[nH]c2c1`, for which the cytotoxicity at 10 µM is -6.16%.
In the case of `Cc1ccccc1C1(CNCc2cnc(N3CCOCC3)nc2)CC1` it was -8.23%; in that of `Cc1csc(C2CCCN(C(=O)c3cnn4ccc(C)nc34)C2)n1` (stereo unspecified), 2.56%.
With `CCCn1cc(NC(=O)c2ccc(S(C)(=O)=O)cc2)ccc1=O`, the cytotoxicity at 10 µM is -13.1%.
Take `CC(C)(CC(=O)Nc1cccc(Oc2ccccn2)c1)C(=O)O`: the cytotoxicity at 10 µM was -17.6%.
`O=C(CS(=O)(=O)Cc1ccc(F)cc1)NCc1ccccc1F`: the cytotoxicity at 10 µM worked out at 5.96%.
As for `Cc1ccc(OCC(=O)NCc2sccc2C)nc1`, the figure is -0.509%; as for `O=c1c2cccnc2cnn1CC(O)c1ccc(F)c(F)c1` (stereo unspecified), -7.44%.
In the case of `CN1C(=O)CCc2cc(NC(=O)C3CC(=O)N(CC4CC4)C3)ccc21` (stereo unspecified) it was -12.2%; in that of `CN(CCCc1cc(-c2cccc(F)c2)n[nH]1)C(=O)CCn1cncn1`, -132%.
`COCCN(Cc1cccs1)C(=O)C1CCCN(C(N)=O)C1` (stereo unspecified): the cytotoxicity at 10 µM was found to be 6.4%.
For `O=C(c1cccnc1)N(CCO)Cc1cc(Br)ccc1F`, the cytotoxicity at 10 µM was 12.7%.
In the case of `COC(=O)c1cccc(S(=O)(=O)NC(=O)CC2CCCC2)c1` it was -9.68%; in that of `O=C(CCc1nc(C2CC2)no1)c1ccc2c(c1)OCCO2`, -7.04%.
As to `O=C(COc1ccccc1NCc1ccc(F)cc1)N1CCOCC1`, the cytotoxicity at 10 µM is -2.82%.
Take `CN(CC(N)=O)C(=O)c1csc(Br)c1`: the cytotoxicity at 10 µM amounted to 3%.
Turning to `c1cncc(-c2nc3c(c(NCC4(c5ccncc5)CC4)n2)CCC3)c1`, the cytotoxicity at 10 µM is 7.77%.
For the molecule `COCC(NC(=O)NCc1cccc(C#N)c1)c1ccco1` (stereo unspecified), the cytotoxicity at 10 µM turned out to be 2.7%.
Regarding `Cn1cccc(NC(=O)N2CCC(CSc3ccccc3)C2)c1=O` (stereo unspecified), the cytotoxicity at 10 µM amounted to 40.2%.
As to `COc1ccccc1OCCN1CCCC(c2noc(C3CC3)n2)C1` (stereo unspecified), the cytotoxicity at 10 µM is 1.26%.
Regarding `COCC(NC(=O)c1cnn(C)c1)c1cccc(C(F)(F)F)c1` (stereo unspecified), the cytotoxicity at 10 µM is 1.73%.
In the case of `CS(=O)(=O)N1CCCC12CCN(Cc1ccoc1)CC2` it was -3.98%.
For `O=C(c1ccoc1)N1CC[C@H]2C[C@@H](c3ccncn3)O[C@@H]2C1`, the cytotoxicity at 10 µM is -76.1%.
For `CCn1nc(CC(C)C)cc1C(=O)NCCCN1CCOCC1`, the cytotoxicity at 10 µM is 1.6%.
As for `COc1ccc(Cn2c(CCc3c(C)n[nH]c3C)n[nH]c2=O)cc1`, the figure is -144%.
With `Cc1ccccc1OCC1CCCN(C(=O)Cc2c[nH]c(=O)[nH]c2=O)C1` (stereo unspecified), the cytotoxicity at 10 µM was -136%.
As to `CC(C)c1nccn1CC(=O)Nc1ccnn1C(C)C(C)C` (stereo unspecified), the cytotoxicity at 10 µM was 1.11%.
For `O=C(O)[C@@H]1CN(CC(=O)N2CCCCCC2)C[C@H]1c1ccc(F)cc1`, the cytotoxicity at 10 µM is -3.24%.
`Cc1ncsc1CCN(C)C(=O)CN1CC2(CCNCC2)OC1=O`: the cytotoxicity at 10 µM was -7.33%.
On to `CCc1nc(CN(C)C(=O)CSC)no1`, for which the cytotoxicity at 10 µM is 2.25%.
Regarding `Cc1nnc(CCNC(=O)[C@H]2CNC[C@@H](C(=O)N3CCCC3)C2)s1`, the cytotoxicity at 10 µM was -113%.
For `COc1c(C)cc(C(C(=O)O)N(C)Cc2ccn[nH]2)cc1C` (stereo unspecified), the cytotoxicity at 10 µM is 2.82%.
Regarding `CN(C)C(=O)c1nc(CN2CC(c3ccccc3)CC2=O)no1` (stereo unspecified), the cytotoxicity at 10 µM is 0.624%.
Regarding `CC(C)n1cnnc1CN(C)C(=O)c1ccc[nH]1`, the cytotoxicity at 10 µM is -0.371%.
`CC(C)[C@@H]1CN(Cc2c[nH]nc2-c2ccc(F)cc2)C[C@H]1NS(C)(=O)=O`: the cytotoxicity at 10 µM is -0.882%.
With `O=C1OCCN1Cc1ccc(C(F)(F)F)cc1F`, the cytotoxicity at 10 µM is -0.419%.
Take `c1cc2c(cc1CN1CCC(Cc3noc(C4CC4)n3)CC1)OCCO2`: the cytotoxicity at 10 µM was 14.9%.
Consider `CCc1nc(C)c(C(=O)N[C@@H]2c3ccccc3C[C@@H]2O)o1`, for which the cytotoxicity at 10 µM came to 4.57%.
As for `Cc1ccc(CN2CC[C@@]3(O)CCN(S(=O)(=O)N(C)C)C[C@H]3C2)cc1C`, the cytotoxicity at 10 µM is -1.42%.
Regarding `N[C@@H]1c2ccccc2C2(CCN(C(=O)c3ccccc3O)CC2)[C@H]1O`, the cytotoxicity at 10 µM stood at 6.38%.
In the case of `COc1ccc(CCN2C(=O)O[C@@H]3CN(C4CCOCC4)C[C@@H]32)cc1` it was 6.86%; in that of `Cc1ncc(S(C)(=O)=O)c(C2CCCNC2)n1` (stereo unspecified), 1.17%.
As to `CS(=O)(=O)c1ccc(C(=O)NCCNc2ncccn2)cc1`, the cytotoxicity at 10 µM is -5.15%.
With `Cc1nc(C)n(CC2CN(CCOc3cccc(C#N)c3)CCO2)n1` (stereo unspecified), the cytotoxicity at 10 µM is -13.2%.
In the case of `CCc1noc(C(C)N2CCN(CCOCC(F)(F)F)CC2)n1` (stereo unspecified) it was -9.45%; in that of `Cn1cc(NC(=O)C2CC(c3ccccc3)C2)ccc1=O` (stereo unspecified), -4.42%; in that of `COc1ncccc1C(=O)N1CCCC(n2ccnc2)C1` (stereo unspecified), -5.1%.
In the case of `Cn1cc(CN2CCCN(C(=O)c3sccc3C#N)CC2)cn1`, the cytotoxicity at 10 µM was -1.37%.
`COc1ccsc1C(=O)N1CCCC(n2nc(C)cc2C)C1` (stereo unspecified): the cytotoxicity at 10 µM was -9.41%.
`Cc1cc(C)n(C2CCCN(C(=O)Cc3cccs3)C2)n1` (stereo unspecified): the cytotoxicity at 10 µM was -20.8%.
In the case of `Cc1cnc(C(=O)N2CCCN(c3nc(C)cs3)CC2)cn1`, the cytotoxicity at 10 µM was -8.81%.
`O=C(Cc1csc(-c2ccco2)n1)N1CCSCC1`: the cytotoxicity at 10 µM was -16.2%.
In the case of `Cc1cnn(CC2CN(Cc3nc(-c4cccnc4)no3)CCO2)c1` (stereo unspecified), the cytotoxicity at 10 µM is -20.5%.
For the molecule `NC(=O)NC(=O)CCN1CCCN(c2nccs2)CC1`, the cytotoxicity at 10 µM came to 11.1%.
As for `Cc1cc(C)n(CC2CCCCN2CCCS(N)(=O)=O)n1` (stereo unspecified), the figure is 6.28%; as for `O=C(Cc1ccccn1)N1CCN(C(=O)c2cccc3[nH]ncc23)CC1`, -2.48%; as for `Cn1cnnc1C1CCCN(C(=O)NCCc2ccccc2F)C1` (stereo unspecified), -1.88%.
Take `Cc1noc(C2CN(Cc3ccc4c(c3)CCO4)C2)n1`: the cytotoxicity at 10 µM was -0.478%.
With `Cc1noc([C@H]2C[C@@H]3CCN(CC4CC4)C[C@H]3O2)n1`, the cytotoxicity at 10 µM is -7.23%.
In the case of `COc1cc(CNCC(O)c2ccc(C)cc2)cc2c1OCO2` (stereo unspecified), the cytotoxicity at 10 µM is -0.282%.
In the case of `O=C(c1cscn1)N1CCC2(CCN(Cc3cccs3)CC2)C1`, the cytotoxicity at 10 µM is 3.91%.
Regarding `CN(C)CCN1CCc2c(nnn2C)C1COCc1ccccc1` (stereo unspecified), the cytotoxicity at 10 µM was -90.3%.
As to `Cc1nc(CN2C(=O)C[C@@H]3[C@@H]2CCN3CC2CCOCC2)cs1`, the cytotoxicity at 10 µM was -135%.
`Cc1ccc(NC2COC3(CCN(Cc4ccn(C)n4)CC3)C2)nn1` (stereo unspecified): the cytotoxicity at 10 µM is -1.68%.
On to `O=C(Nc1cnccn1)[C@H]1CC[C@@H]2[C@@H](CCN2Cc2ccccn2)O1`, for which the cytotoxicity at 10 µM is -139%.

The record behind these values is ChEMBL document CHEMBL4513216, “Probing the Open Global Health Chemical Diversity Library for Multistage-Active Starting Points for Next-Generation Antimalarials” (ACS Infect Dis, 2020).
